The whole screen tested about 2,500 compounds, of which about 460 (18%) were called active. These entries were drawn from the full list. Unmarked numbers belong to inactive results.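 The calls were made as follows: active = mean activation above a cutoff of low control average plus 3 SD from the earlier screen (cut at about 12% in these data); inactive = the rest.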
Assay: IANBD-channel fluorescence artefacts in buffer – biochemical, artefact control for cardiac RTF calcium sensitizer project, confirmation (AID 504382)
Details: IANBD fluorescence interference counterscreen, EC20 Ca2+, at 7.2 µM, active compounds read high, scaled: EC20 calcium 0, EC100 calcium 100
In short: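 Medium: MOPS/KCl/MgCl2/EGTA/NTA/DTT buffer, pH 7.2 | Reagent: EC20 calcium, 0.472 mM | Compound dosing: 7.2 µM single dose | Times: 15 min compound exposure at 25 °C | Signal: Fluorescence, 480/540 nm | Measure: Interference relative to controls | Repeats: Triplicate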
Work on `Cc1noc(C)c1NC(=O)N(C)C[C@H]1Oc2c(NS(=O)(=O)c3cccs3)cccc2C(=O)N([C@H](C)CO)C[C@@H]1C` yielded a fluorescence artifact activation of -0.07%. `O=C(Nc1ccc(F)cc1)OCCN1CCN(Cc2ccccc2)CCC1=O` gave a fluorescence artifact activation of -0.08%. Work on `CCC1C/C(=C\c2cc(OC)c(OC)cc2OC)C(=O)/C(=C/c2cc(OC)c(OC)cc2OC)C1` (stereo not drawn) yielded a fluorescence artifact activation of 5.41%. Work on `CC(C(=O)N1CCc2ccccc2C1)N1C(=O)c2ccccc2C1=O` (stereo not drawn) yielded a fluorescence artifact activation of 0.12%. With `CC(=O)N(C)c1ccc(C(O)(C(F)(F)F)C(F)(F)F)cc1` the fluorescence artifact activation was 7.43%. Work on `COc1ccccc1N1CCN(C(=O)c2cn(-c3ccccc3)nc2-c2cccnc2)CC1` yielded a fluorescence artifact activation of 0.33%. In the case of `CC[n+]1c(/C=C2\Sc3ccccc3N2C)ccc2cccc(C)c21`, the fluorescence artifact activation is reported as 0.11%. Compound `CCOc1ccccc1C1C(C#N)=C(N)SC(N)=C1C#N` has a fluorescence artifact activation of 0.08%. With `CCCCN1C(=O)/C(=C/C=C2\Oc3ccccc3N2CC)SC1=S` the fluorescence artifact activation was 16.6% (active). With `COc1cc2c(cc1NC(=O)COC(=O)/C=C/c1ccc([N+](=O)[O-])cc1)oc1ccccc12` the fluorescence artifact activation was 796% (active). In the case of `COc1cc(/C=C(\C#N)c2nc3ccccc3[nH]2)ccc1O`, the fluorescence artifact activation is reported as 0.06%. With `Cc1ccc(C)c(NC(=O)CCN2CCOCC2)c1` the fluorescence artifact activation was -0.02%. With `Cc1c(N=C2N=C(NC(=O)Nc3ccc(Cl)cc3)c3ccccc32)c(=O)n(-c2ccccc2)n1C` the fluorescence artifact activation was 20.3% (active). For `O=C(Nc1ccccc1N1CCOCC1)C1CCN(S(=O)(=O)c2ccccc2F)CC1`, the fluorescence artifact activation was -0.05%. With `CCC(=Cc1ccccc1OC)c1ccncc1` the fluorescence artifact activation was 3.06%. For `N#Cc1c(NC(=O)C2CC=CCC2C(=O)O)sc2c1CCCCCC2` (stereo not drawn), the fluorescence artifact activation was 0.67%. For `CCCC(=O)Nc1ccc(-c2cnc(-c3ccc(NC(=O)CCC)cc3)nc2)cc1`, the fluorescence artifact activation was 0.08%. For `CCOC(=O)Cc1csc(NC(=O)c2sc3nc4cc(C)ccc4cc3c2N)n1`, the fluorescence artifact activation was 19% (active). With `Cc1ccc(NC(=O)Nc2ccc(F)cc2)cc1Cl` the fluorescence artifact activation was 4.13%. `CCCNC(=O)Cn1c(=O)/c(=C/c2ccc(-c3ccc([N+](=O)[O-])cc3)o2)s/c1=C\C(=O)C(C)(C)C` gave a fluorescence artifact activation of 10.3%. In the case of `O=C(Nc1nc(-c2nc3ccccc3s2)cs1)C1COc2ccccc2O1` (stereo not drawn), the fluorescence artifact activation is reported as 11.1%. With `CCC(=O)Nc1ccc2c(c1)nc(CCN1CCN(C)CC1)n2C` the fluorescence artifact activation was 20.2% (active). `CCN1CCN(Cc2c(O)ccc3c2O/C(=C\c2ccccc2)C3=O)CC1` gave a fluorescence artifact activation of 2.91%. Compound `Cc1c(C(=O)NCc2ccco2)cccc1[N+](=O)[O-]` has a fluorescence artifact activation of 4.18%. Compound `Cc1ccc(C)c(N2CCN(C(=O)c3cc4ccccn4n3)CC2)c1` has a fluorescence artifact activation of 4.58%. With `O=C1CC(/C=C/c2ccco2)=Nc2ccccc2N1` the fluorescence artifact activation was 0.39%. `Cc1ccc(-c2nc(N)sc2CC(=O)OCC(=O)NCCC(C)C)cc1` showed a fluorescence artifact activation of 2.4%. With `COc1ccc(C)cc1NC(=O)C12CCC(C)(C(=O)O1)C2(C)C` (stereo not drawn) the fluorescence artifact activation was 6.57%. Compound `CCOC(=O)C(=O)Nc1nnc(COc2ccccc2)s1` has a fluorescence artifact activation of -0.01%. In the case of `Cc1onc(-c2ccccc2Cl)c1C(=O)N(Cc1ccc(N(C)C)cc1)C(C)C`, the fluorescence artifact activation is reported as 2.44%. `O=[n+]1c2c(n([O-])c3ccccc31)CCC2` gave a fluorescence artifact activation of 8.78%. Compound `CN1C(=O)NC(c2ccccc2[N+](=O)[O-])C2=C1CCCC2=O` (stereo not drawn) has a fluorescence artifact activation of 0.1%. With `COc1ccc(CNC(=O)c2cc3c(s2)CS(=O)C3)cc1` (stereo not drawn) the fluorescence artifact activation was 0.1%. `Cc1cc2nc3c(=O)n(C4CCCCC4)c(=O)[nH]c3nc2cc1N` showed a fluorescence artifact activation of 9.65%. Compound `COc1ccccc1C(=O)n1nc(-c2ccccc2)nc1N` has a fluorescence artifact activation of -0.09%. For `Cc1ccc(S(=O)(=O)Nc2ccccc2N(C)S(=O)(=O)c2ccc(C)cc2)cc1`, the fluorescence artifact activation was 2.27%. `COc1ccc(O)c(/C=C2/SC(=S)N(Cc3ccccc3)C2=O)c1` gave a fluorescence artifact activation of 0.17%. Compound `COc1ccccc1C(=O)Oc1ccc2c(c1)O/C(=C\c1ccncc1)C2=O` has a fluorescence artifact activation of 8.13%. Compound `CCOCCCn1c(=NC(=O)c2cccs2)c(C#N)cc2c(=O)n3cccc(C)c3nc21` has a fluorescence artifact activation of 1.11%. In the case of `COc1cccc2c1C(=O)c1c(O)c3c(c(O)c1C2=O)CC(O)(C(=O)CO)CC3OC1CC(N(C)C)C(O)C(C)O1` (stereo not drawn), the fluorescence artifact activation is reported as 40.5% (active). In the case of `Cn1cc(Cl)c(-c2nc3ccccc3[nH]2)n1`, the fluorescence artifact activation is reported as 2.42%. Work on `Cc1ccc(N2C(=O)C3C(C(=O)c4ccccc4)=NN(c4ccccc4)C3C2=O)cc1` (stereo not drawn) yielded a fluorescence artifact activation of 5.76%. Work on `COc1cccc(C(=O)NC2CC3CCCC(C2)N3CC(=O)Nc2ccc(N(C)C)cc2)c1` (stereo not drawn) yielded a fluorescence artifact activation of 3.62%. In the case of `O=C(CSC1CC(=O)N(c2ccc(C(=O)O)cc2)C1=O)Nc1ccc2ccccc2c1` (stereo not drawn), the fluorescence artifact activation is reported as 0.06%. With `CC1(c2cccc(Br)c2)NC(=O)NC1=O` (stereo not drawn) the fluorescence artifact activation was 16.7% (active). Compound `O=C(COC(=O)C1(c2ccccc2F)CCCC1)Nc1ncc(C(F)(F)F)cc1Cl` has a fluorescence artifact activation of -0.01%. For `Cc1cccc(OCCNc2ccc(C(F)(F)F)cc2[N+](=O)[O-])c1`, the fluorescence artifact activation was 43.7% (active). In the case of `Cc1cc(C(=O)COc2cccc3cccnc23)c(C)n1C`, the fluorescence artifact activation is reported as 21.4% (active). In the case of `CCN1C(=O)/C(=C/C=C2\N(CC)c3cc(S(=O)(=O)N(C)C)ccc3N2c2ccccc2)SC1=S`, the fluorescence artifact activation is reported as 0.15%. `Cc1nn(-c2ccccc2)c(Cl)c1C(=O)NC1CCCCC1` showed a fluorescence artifact activation of 4.56%. In the case of `COCCN(C(=O)CN1CCCc2ccccc21)c1c(N)n(Cc2ccccc2)c(=O)[nH]c1=O`, the fluorescence artifact activation is reported as 3.59%. `Cc1ccc(C(=O)NN2C(=O)/C(=C/c3cccn3C)SC2=S)cc1` showed a fluorescence artifact activation of 4.27%. In the case of `CC(=O)n1c(C=Nc2ccc(Cl)cc2)c(O)c2ccccc21`, the fluorescence artifact activation is reported as 0.42%. `Cc1ccc(C)c(N2CCN(C(=O)CN3C(=S)NC(C)(C)CC3C)CC2)c1` (stereo not drawn) gave a fluorescence artifact activation of 8.59%. For `CCCCCOc1ccc(CN2CCOCC2)cc1Cl`, the fluorescence artifact activation was 25.8% (active). `CCN1CCc2c(sc(NC(=O)c3ccc(S(=O)(=O)N(C)c4ccccc4)cc3)c2C(=O)NC)C1` showed a fluorescence artifact activation of 0.31%. In the case of `COc1ccc(C2=NN(C(=O)COC(=O)c3ccc(NC(=O)CC#N)cc3)C(c3ccco3)C2)cc1` (stereo not drawn), the fluorescence artifact activation is reported as 2.58%. With `CC(Sc1nnc(NCc2ccccc2)s1)C(=O)Nc1ccc2c(c1)C(=O)c1ccccc1C2=O` (stereo not drawn) the fluorescence artifact activation was 49% (active). Compound `O=C(O)CCNc1cc(N2CCN(C(=O)c3ccco3)CC2)c2noc3c2c1C(=O)c1ccccc1-3` has a fluorescence artifact activation of -0.01%. Work on `O=C(O)c1cccc(-c2ccc(/C=N/Nc3ccc([N+](=O)[O-])cc3)o2)c1` yielded a fluorescence artifact activation of 1.4%. For `O=C1NC(c2ccco2)Nc2sc3c(c21)CCN(Cc1ccccc1)C3` (stereo not drawn), the fluorescence artifact activation was 0.37%. Work on `CN1CCN(S(=O)(=O)c2cccc(C(=O)Oc3cccc(Br)c3)c2)CC1` yielded a fluorescence artifact activation of 0.74%. Work on `CN1/C(=C\C=C2/SC(=S)N(CC(=O)O)C2=O)C(C)(C)c2ccccc21` yielded a fluorescence artifact activation of 0.11%. Work on `COC(=O)C1=NN(C(=O)c2ccc(Br)cc2)C(O)(C(C)(C)C)C1` (stereo not drawn) yielded a fluorescence artifact activation of 1.09%. For `N#C/C(=C\c1ccc(-c2ccc(F)cc2)o1)C(=O)Nc1nc(-c2cccs2)cs1`, the fluorescence artifact activation was 15.1% (active). `CCCCN(C(=O)c1ccc([N+](=O)[O-])o1)c1c(N)n(CCCC)c(=O)[nH]c1=O` showed a fluorescence artifact activation of -0.06%. In the case of `CC(=O)Nc1cccc(NC(=O)CSc2nnc(Cc3cccn3C)n2CCc2ccccc2)c1`, the fluorescence artifact activation is reported as 2.41%. In the case of `CC(=O)c1ccc(S(=O)(=O)Nc2ccc(C(=O)N3CCC3)cc2)cc1`, the fluorescence artifact activation is reported as 0.27%. In the case of `CCNC(=O)COc1ccc(-c2ccccc2)cc1`, the fluorescence artifact activation is reported as 0.09%. With `O=C(COC(=O)C1CCC(=O)N1)Nc1ccc(Oc2ccccc2)cc1` (stereo not drawn) the fluorescence artifact activation was 0.14%. With `CSCC(C)N1CCC(n2nccc2NC(=O)CCCc2ccccc2)CC1` (stereo not drawn) the fluorescence artifact activation was 26.2% (active). `CN(C)NC(=S)Nc1ccc(S(=O)(=O)N2CCCCC2)cc1` gave a fluorescence artifact activation of 2.09%. Compound `CCN1/C(=C/c2ccc3cc(C)cc(C)c3[n+]2CC)Sc2cc(C)ccc21` has a fluorescence artifact activation of 0.44%. With `C=CC[C@@H](CC(=O)N(CCO)Cc1ccccc1)C(=O)N[C@@H](COC(=O)[C@@H](CC=C)Cc1ccc(F)cc1)Cc1ccccc1` the fluorescence artifact activation was 0.09%. Work on `Clc1cccc(C[n+]2cc(-c3ccccc3)n3c2CCC3)c1` yielded a fluorescence artifact activation of -0.06%. In the case of `O=C(N1CCOCC1)N1CCN(c2ccc(F)cc2)CC1`, the fluorescence artifact activation is reported as 0.02%. Compound `COC(C(=O)Nc1c(F)cccc1F)c1ccccc1` (stereo not drawn) has a fluorescence artifact activation of 0.18%. For `COc1ccc(CC(=O)NCc2csc(-c3cccs3)n2)cc1OC`, the fluorescence artifact activation was 0.03%. Work on `CN(C)c1ccc(/C=C(/C#N)C(=O)NCc2ccccc2)o1` yielded a fluorescence artifact activation of 2.9%. In the case of `CCC(=O)Nc1ccc2oc(-c3cccnc3)nc2c1`, the fluorescence artifact activation is reported as 77.1% (active). Compound `O=C(NCCc1ccccc1)C1CCN(c2ncccn2)CC1` has a fluorescence artifact activation of 0.16%. Compound `CCOc1ccc2cc(/C=C/C(=O)c3ccco3)c(Cl)nc2c1` has a fluorescence artifact activation of 0.34%. With `CN(C)c1ccc(/C=C(/C#N)C(=O)Nc2nc3c(s2)CCN(Cc2ccccc2)C3)cc1` the fluorescence artifact activation was 0.06%. Compound `CN(C)c1ccc(/C=C/C(=O)c2cc(Cl)ccc2O)cc1` has a fluorescence artifact activation of 0.19%. `CC(C)NC(=O)/C(C#N)=C/c1ccc(N(C)C)o1` showed a fluorescence artifact activation of 0.18%. With `Cc1nnc(N/N=C/c2ccc(O)c([N+](=O)[O-])c2)[nH]c1=O` the fluorescence artifact activation was 8.03%. With `O=C(NCCN1CCOCC1)c1ccc(CS(=O)(=O)c2c(Cl)cccc2Cl)o1` the fluorescence artifact activation was -0.03%. With `CN(C)C(=O)CN1C(=O)C2CCCCN2C(=O)c2ccccc21` (stereo not drawn) the fluorescence artifact activation was 0.04%.
